The results in this text go back to ChEMBL document CHEMBL1157061, “Polybioside, a neuroactive compound from the venom of the social wasp Polybia paulista” (J Nat Prod, 2010).

Molecules are shown by their SMILES. Active and inactive are the calls of the source. No cut-off for these calls is given here.

Series [1] concerns Thalamus. Description: Neuronal activity in Wistar rat brain paraventricular nucleus of thalamus assessed as c-Fos-immunoreactive neurons at 0.1 ug/ul, icv after 2 hrs by immunohistochemistry analysis. Type of series: functional, tissue-based. The essentials: (§1)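 Adult male Wistar rats (250-300 g) were acclimated for one week and handled twice daily. An ICV cannula was placed about 2 h before dosing. Compound was given ICV in 10 µL 0.9% saline; saline-only controls (n = 3). After 2 h, rats were perfused with 4% formaldehyde (pH 9.5). Coronal 30 µm sections were stained with rabbit anti-c-Fos (1:5000, 18 h, RT), biotinylated goat anti-rabbit, ABC and DAB, with thionin counterstain. Immunoreactive cells were counted in fixed areas; Student's t-test, p<0.05.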

Series [2] has as its system Hypothalamus. Nature of the series: Neuronal activity in Wistar rat brain paraventricular nucleus of hypothalamus assessed as c-Fos-immunoreactive neurons at 0.1 ug/ul, icv after 2 hrs by immunohistochemistry analysis. Type of series: functional, tissue-based. The essentials:
as §1

Series [3] has as its system Brain. Nature of the series: Neuronal activity in Wistar rat brain anterior hyphalamic area assessed as c-Fos-immunoreactive neurons at 0.1 ug/ul, icv after 2 hrs by immunohistochemistry analysis. In kind it is functional, tissue-based. The essentials:
as §1

The subject of series [4] is Hippocampus. Description: Neuronal activity in Wistar rat brain hippocampus assessed as c-Fos-immunoreactive neurons at 0.1 ug/ul, icv after 2 hrs by immunohistochemistry analysis. Type of series: functional, tissue-based. The essentials:
as §1

For series [5], the system named is Brain. Nature of the series: Neuronal activity in Wistar rat brain dorsal intermediate nucleus assessed as c-Fos-immunoreactive neurons at 0.1 ug/ul, icv after 2 hrs by immunohistochemistry analysis. Type of series: functional, tissue-based. The essentials:
as §1

Series [6] has as its system Brain. Description: Neuronal activity in Wistar rat brain reuniens nucleus assessed as c-Fos-immunoreactive neurons at 0.1 ug/ul, icv after 2 hrs by immunohistochemistry analysis. In kind it is functional, tissue-based. A digest of the protocol:
as §1

The test system of series [7] is Rattus norvegicus. Nature of the series: Neurotoxicity in Wistar rat assessed as convulsion at 10 ng/kg, icv after 5 mins. Type of series: toxicity, organism-based. As to conditions: in vivo, icv_or_intrathecal, 1e-05 mg/kg. The essentials: (§2)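 Adult male Wistar rats (250-300 g, acclimated one week) received 10 ng/kg ICV in 0.9% saline through a cannula placed about 2 h earlier. Behaviour was observed afterwards, including convulsions, piloerection and eye signs. Sensorimotor reflexes were scored by righting reflex and wire suspension test, with follow-up to recovery at 80 min.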

For series [8], the system named is Rattus norvegicus. Description: Neuronal activity in Wistar rat brain lateral septal nucleus dorsal assessed as c-Fos-immunoreactive neurons at 0.1 ug/ul, icv after 2 hrs by immunohistochemistry analysis. In kind it is functional, tissue-based. A digest of the protocol: as §1
Series [9] relates to Rattus norvegicus. Description: Neurotoxicity in Wistar rat at 100 ng/kg, iv. In kind it is toxicity, organism-based. As to conditions: in vivo, 0.0001 mg/kg. A digest of the protocol:
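Given peripherally at 100 ng/kg through an intravenous catheter placed in Wistar rats anaesthetised with chloral hydrate (7%, 350 mg/kg ip), to test passage across the blood-brain barrier; behaviour was then observed.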

Series [10] relates to Brain. Description: Neuronal activity in Wistar rat brain dorsomedial hyphalamic nucleus assessed as c-Fos-immunoreactive neurons at 0.1 ug/ul, icv after 2 hrs by immunohistochemistry analysis. Type of series: functional, tissue-based. The essentials:
as §1

The subject of series [11] is Rattus norvegicus. Description: Neurotoxicity in Wistar rat assessed as loss of sensor motor reflexes at 10 ng/kg, icv after 30 mins by wire suspension test. Type of series: toxicity, organism-based. As to conditions: in vivo, icv_or_intrathecal, 1e-05 mg/kg, 0.5 h. The essentials: as §2
Series [12] relates to Rattus norvegicus. Description: Neuronal activity in Wistar rat brain piriform cortex assessed as c-Fos-immunoreactive neurons at 0.1 ug/ul, icv after 2 hrs by immunohistochemistry analysis. Type of series: functional, tissue-based. A digest of the protocol:
as §1

For series [13], the system named is Rattus norvegicus. Description: Neuronal activity in Wistar rat brain rhomboid nucleus assessed as c-Fos-immunoreactive neurons at 0.1 ug/ul, icv after 2 hrs by immunohistochemistry analysis. Type of series: functional, tissue-based. As to conditions: Rhomboidal nucleus. A digest of the protocol:
as §1

Series [14] concerns Rattus norvegicus. Nature of the series: Neurotoxicity in Wistar rat assessed as localized diffuse piloerection around neck at 10 ng/kg, icv up to 10 mins. Type of series: toxicity, organism-based. As to conditions: in vivo, icv_or_intrathecal, 1e-05 mg/kg. A digest of the protocol:
as §2

The subject of series [15] is Rattus norvegicus. Description: Neurotoxicity in Wistar rat assessed as localized diffuse piloerection on head at 10 ng/kg, icv up to 10 mins. As to conditions: in vivo, icv_or_intrathecal, 1e-05 mg/kg. In kind it is toxicity, organism-based. A digest of the protocol: as §2
The test system of series [16] is Rattus norvegicus. Nature of the series: Neurotoxicity in Wistar rat assessed as partial closing of eyelids with porphyrin accumulation at 10 ng/kg, icv after 10 mins up to 30 mins. Type of series: toxicity, organism-based, Eyelid. As to conditions: in vivo, icv_or_intrathecal, 1e-05 mg/kg. The essentials:
as §2

For series [17], the system named is Rattus norvegicus. Description: Neurotoxicity in Wistar rat assessed as tonic clonic crises at 10 ng/kg, icv up to 10 mins. In kind it is toxicity, organism-based. As to conditions: in vivo, icv_or_intrathecal, 1e-05 mg/kg. The essentials: as §2

Take `N=C(CCc1c[nH]cn1)O[C@H]1O[C@H](CO)[C@@H](O)[C@H](O)[C@H]1O` [POLYBIOSIDE]: the result in series [1], in series [2], in [3], in [4], in [5] and in series [6] was Active. The result in [8], in series [10], in series [12] and in series [13] was Active. The Activity entry in series [7], in series [9], in series [11], in series [14], in [15] and in series [16] was “Toxic” in each case. Moreover, the Activity result in series [17] is listed as “Toxic”.
